Columns and labels:
[1] = test system: MDA-MB-468 cells; assay: Western blot analysis of UPR / PERK-eIF2α-ATF4 pathway proteins; format: cell-based, human; conditions: for baseline phosphorylation of PERK and eIF2α, inhibitor alone: Western blot; for effect on DH20931-induced accumulation of ATF4 protein / effect on DH20931-induced phosphorylation of PERK and eIF2α: co-treatment with DH20931, Western blot
In short: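 Treatment lasted 24 h at 0, 2.5, 5, 10 or 20 μM test compound. Western blots were developed with BCIP/NBT substrate. Bands were quantified by densitometry and normalized to a loading control such as β-actin.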

[2] = test system: 4T1-CERS2^+/+ cells; assay: Mitochondrial Ca2+ by Rhod-2 AM confocal microscopy; format: cell-based, mouse; conditions: 6 h
In short: (§1)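 Cells were seeded on glass-bottom dishes and grown overnight to ~70% confluence, in triplicate. Exposure was 6 h to test compound (5 or 10 μM) or thapsigargin (1 or 2 μM) as ER Ca2+-depletion control. Cells were rinsed in HBSS and co-loaded 20 min at 37°C with 1 μM Mag-Fluo-4 AM (ER Ca2+) and 100 nM Rhod-2 AM (mitochondrial Ca2+).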

[3] = test system: 4T1-CERS2^−/− cells; assay: as above; format: cell-based, mouse; conditions: 6 h
In short: as §1

Structure (SMILES)	baseline phosphorylation of PERK and eIF2α, inhibitor alone [1]	effect on DH20931-induced accumulation of ATF4 protein [1]	effect on DH20931-induced phosphorylation of PERK and eIF2α [1]	mitochondrial Ca2+ levels [2]	mitochondrial Ca2+ increase in the absence of CerS2 [3]
Cn1cc(-c2ccc3c(c2)CCN3C(=O)Cc2cccc(C(F)(F)F)c2)c2c(N)ncnc21 [GSK2606414]	decrease in the baseline phosphorylation levels of both PERK and eIF2α	attenuated the DH20931-induced accumulation of ATF4 protein	did not affect the DH20931-induced phosphorylation	–	–
Cc1ccc2cc(-c3c(C)ccc(C(=O)c4c(-c5ccccc5)n(C)n(-c5ccccc5)c4=O)c3N)ccc2n1 [AMG44]	decrease in the baseline phosphorylation levels of both PERK and eIF2α	attenuated the DH20931-induced accumulation of ATF4 protein	markedly diminished it	–	–
C/C=C(/C)C(=O)O[C@H]1C(C)=C2[C@H]([C@@H]1OC(=O)CCCCCCC)[C@@](C)(OC(C)=O)C[C@H](OC(=O)CCC)[C@@]1(O)[C@H]2OC(=O)[C@@]1(C)O [Tg, thapsigargin]	–	–	–	increase in mitochondrial Ca^2+ levels	completely abolished

Source: paper PMC12393413 (bioRxiv, 2025)
